inhibition, Ki and Activity data for three molecules are collected here from ChEMBL document CHEMBL4251609, “Substrate-derived triazolo- and azapeptides as inhibitors of cathepsins K and S” (Eur J Med Chem, 2018).

The source made the active and inactive calls. No cut-off for these calls is given here. Starred links: 1 amine or outer side, 2 acyl side, 3 side chain; linkers in the order of their positions; H or OH if unused. Non-standard residues stand in square brackets, D forms with d. Residues, ends and D or L forms follow the SMILES beside them. Tyr(3-NO2) = N[C@@H](Cc1ccc(O)c([N+](=O)[O-])c1)C(=O)O; X1 = O=C([C@H](Cc1ccccc1)n1cc(CN[*:1])nn1)[*:2]; 4Abz = Nc1ccc(C(=O)O)cc1

Test [1] has as its target T1, Cathepsin S (Homo sapiens, UniProt P25774). Description: Reversible inhibition of human cathepsin S at 600 uM in presence of excess Z-LR-AMC.
Target sequence in this assay (P25774 115-331 limits assumed): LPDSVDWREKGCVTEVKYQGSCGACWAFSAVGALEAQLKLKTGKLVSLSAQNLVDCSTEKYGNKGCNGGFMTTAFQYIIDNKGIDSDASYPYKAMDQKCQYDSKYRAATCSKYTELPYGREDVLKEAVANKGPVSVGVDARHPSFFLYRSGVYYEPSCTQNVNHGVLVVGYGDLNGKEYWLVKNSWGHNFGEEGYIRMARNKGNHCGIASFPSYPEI
The target in test [2] is T1, Cathepsin S. Description: Reversible competitive inhibition of human cathepsin S using fluorogenic AMC-derived peptide substrate assessed as reduction in residual activity at pH 7.4 preincubated for 30 mins followed by substrate addition. In short, it runs like this: (§1)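 Ki values for cathepsin S determined at pH 5.5 and again at pH 7.4, a pH at which this enzyme stays stable and active, to compare the two conditions.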
Target sequence in this assay (P25774 whole entry): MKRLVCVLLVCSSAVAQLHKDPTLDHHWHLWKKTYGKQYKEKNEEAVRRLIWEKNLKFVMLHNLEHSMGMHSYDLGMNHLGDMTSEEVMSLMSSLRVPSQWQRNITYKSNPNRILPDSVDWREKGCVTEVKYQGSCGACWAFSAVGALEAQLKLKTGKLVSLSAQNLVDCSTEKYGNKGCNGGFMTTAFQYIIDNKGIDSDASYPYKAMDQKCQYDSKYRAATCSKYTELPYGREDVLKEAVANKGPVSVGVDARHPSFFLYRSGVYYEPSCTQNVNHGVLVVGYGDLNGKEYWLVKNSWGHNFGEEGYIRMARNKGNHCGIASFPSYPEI

The target in test [3] is T2, Neutrophil elastase (Homo sapiens) (UniProt P08246).
T2 sequence (whole entry): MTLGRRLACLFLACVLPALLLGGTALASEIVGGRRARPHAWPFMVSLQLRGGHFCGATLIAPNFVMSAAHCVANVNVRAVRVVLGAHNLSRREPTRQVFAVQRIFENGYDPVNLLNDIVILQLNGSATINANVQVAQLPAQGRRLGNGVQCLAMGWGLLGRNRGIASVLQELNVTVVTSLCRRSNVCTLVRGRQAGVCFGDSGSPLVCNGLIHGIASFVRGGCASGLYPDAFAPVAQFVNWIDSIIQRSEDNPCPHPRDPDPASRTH
The experiment in a line: Inhibition of human neutrophil elastase incubated for 30 mins using Abz-Ala-Pro-Glu-Glu-Ile-Met-Arg-Arg-Gln-(3-NO2-Tyr) substrate.

The target of test [4] is Cathepsin S (Mus musculus) (UniProt O70370). The experiment in a line: Inhibition of cathepsin S in C57/Bl6 mouse spleen lysate using Z-Val-Leu-Arg-AMC as substrate at 10 uM preincubated for 30 mins followed by substrate addition. The format is subcellular.
The target in test [5] is T3, Cathepsin K (Homo sapiens) (UniProt P43235).
T3 sequence (whole entry): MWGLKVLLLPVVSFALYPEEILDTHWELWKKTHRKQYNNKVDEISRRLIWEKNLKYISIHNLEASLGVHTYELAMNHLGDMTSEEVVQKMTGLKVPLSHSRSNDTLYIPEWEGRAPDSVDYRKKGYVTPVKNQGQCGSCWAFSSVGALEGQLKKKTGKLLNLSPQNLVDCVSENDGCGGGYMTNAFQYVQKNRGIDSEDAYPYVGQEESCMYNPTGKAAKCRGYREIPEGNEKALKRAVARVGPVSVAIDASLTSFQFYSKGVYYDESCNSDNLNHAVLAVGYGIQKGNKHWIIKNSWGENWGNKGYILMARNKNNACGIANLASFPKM
Description: Inhibition of human cathepsin K using fluorogenic AMC-derived peptide substrate assessed as reduction in residual activity preincubated for 30 mins followed by substrate addition.

For a further test, the target named is T4, Cathepsin K (Homo sapiens, UniProt P43235).
T4 sequence (P43235 whole entry): T3 sequence (whole entry)
The experiment in a line: Reversible competitive inhibition of human cathepsin K using fluorogenic AMC-derived peptide substrate assessed as reduction in residual activity preincubated for 30 mins followed by substrate addition. The procedure, abridged: (§2)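 Inhibition constants (Ki) determined at pH 5.5, with reversibility and competitive mode also assessed.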

The target of test [6] is T1, Cathepsin S. The experiment in a line: Reversible inhibition of human cathepsin S at 600 uM preincubated for 30 mins followed by Biot-(PEG)2-Ahx-LeuValGly-DMK addition measured after 1 hr by chemiluminescence assay.
Target sequence in this assay (P25774 115-331 limits assumed): as the sequence (P25774 115-331 limits assumed) above
The next test addresses T5, Pro-cathepsin H (Homo sapiens, UniProt P09668).
T5 sequence (P09668 whole entry): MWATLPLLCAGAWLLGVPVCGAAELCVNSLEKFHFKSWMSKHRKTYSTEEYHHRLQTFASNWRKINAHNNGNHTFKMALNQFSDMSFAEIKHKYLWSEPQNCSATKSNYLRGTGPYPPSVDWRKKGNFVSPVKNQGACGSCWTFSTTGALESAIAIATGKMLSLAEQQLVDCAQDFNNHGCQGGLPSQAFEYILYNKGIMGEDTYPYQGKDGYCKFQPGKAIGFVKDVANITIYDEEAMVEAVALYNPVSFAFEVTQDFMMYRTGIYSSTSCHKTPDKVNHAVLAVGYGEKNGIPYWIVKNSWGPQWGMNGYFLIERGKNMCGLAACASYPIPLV
Description: Reversible competitive inhibition of human cathepsin H using fluorogenic AMC-derived peptide substrate assessed as reduction in residual activity preincubated for 30 mins followed by substrate addition.

Test [7] has as its target 72 kDa type IV collagenase (Homo sapiens) (UniProt P08253). Description: Inhibition of human recombinant MMP-2 expressed in CHO cells incubated for 30 mins by Mca-Arg-Pro-Pro-Gly-Phe-Ser-Ala-Phe-Lys(Dnp) substrate. The format is cell-based.
For test [8], the target named is Cathepsin D (Homo sapiens) (UniProt P07339). Description: Inhibition of human cathepsin D incubated for 30 mins using Mca-Gly-Lys-Pro-Ile-Leu-Phe-Phe-Arg-Leu-Lys(Dnp)-D-Arg-NH2 substrate.
Chain of Cathepsin D (Homo sapiens) (P07339 65-162 limits assumed): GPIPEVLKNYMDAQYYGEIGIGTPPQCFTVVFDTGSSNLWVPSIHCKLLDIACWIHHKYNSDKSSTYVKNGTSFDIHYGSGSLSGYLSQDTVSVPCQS
Chain of Cathepsin D (Homo sapiens) (P07339 169-412 limits assumed): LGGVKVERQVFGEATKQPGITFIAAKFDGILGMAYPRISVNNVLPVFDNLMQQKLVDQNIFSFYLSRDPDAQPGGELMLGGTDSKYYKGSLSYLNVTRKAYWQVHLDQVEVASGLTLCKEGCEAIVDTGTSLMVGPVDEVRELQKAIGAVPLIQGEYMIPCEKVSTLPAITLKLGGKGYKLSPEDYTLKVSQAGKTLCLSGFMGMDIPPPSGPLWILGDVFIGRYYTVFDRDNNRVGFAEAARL
The target in test [9] is T6, Pro-cathepsin H (Homo sapiens) (UniProt P09668).
T6 sequence (whole entry): T5 sequence (P09668 whole entry)
Description: Inhibition of human cathepsin H using fluorogenic AMC-derived peptide substrate assessed as reduction in residual activity preincubated for 30 mins followed by substrate addition.

Test [10] addresses T7, Procathepsin L (Homo sapiens, UniProt P07711). The experiment in a line: Reversible competitive inhibition of human cathepsin L using fluorogenic AMC-derived peptide substrate assessed as reduction in residual activity preincubated for 30 mins followed by substrate addition. In short, it runs like this:
as §2
Target sequence in this assay (P07711 whole entry): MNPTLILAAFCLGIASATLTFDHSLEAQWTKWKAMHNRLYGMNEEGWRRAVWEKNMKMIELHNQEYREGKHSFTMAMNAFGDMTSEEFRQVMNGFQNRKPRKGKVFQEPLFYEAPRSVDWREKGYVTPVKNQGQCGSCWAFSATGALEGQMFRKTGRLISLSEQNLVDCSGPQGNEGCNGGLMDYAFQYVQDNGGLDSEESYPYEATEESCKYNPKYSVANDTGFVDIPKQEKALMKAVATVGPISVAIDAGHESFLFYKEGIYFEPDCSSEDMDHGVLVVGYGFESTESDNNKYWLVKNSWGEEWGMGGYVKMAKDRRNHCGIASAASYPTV

In test [11] the target is T8, Trypsin (Homo sapiens) (UniProt P07477+P07478+P35030). Description: Inhibition of trypsin (unknown origin) incubated for 30 mins using Abz-Thr-Pro-Arg-Ser-Ala-Leu-Gln-EDDnp substrate. It is filed as protein assay.
Test [12] addresses T1, Cathepsin S. The experiment in a line: (§3) Reversible competitive inhibition of human cathepsin S using fluorogenic AMC-derived peptide substrate assessed as reduction in residual activity at pH 5.5 preincubated for 30 mins followed by substrate addition. In short, it runs like this:
as §1
Target sequence in this assay (P25774 whole entry): as the sequence (P25774 whole entry) above

The species entered for the next test is Homo sapiens. Description: Inhibition of chymotrypsin (unknown origin) incubated for 30 mins using Abz-Thr-Pro-Phe-Ser-Gly-Gln-EDDnp substrate.
Test [13] addresses Cathepsin B (Mus musculus) (UniProt P10605). The experiment in a line: Inhibition of cathepsin B in C57/Bl6 mouse spleen lysate using Z-Arg-Arg-AMC as substrate at 10 uM preincubated for 30 mins followed by substrate addition. The format is subcellular.
The target of test [14] is Cathepsin B (Homo sapiens) (UniProt P07858). Description: Inhibition of human cathepsin B.
In test [15] the target is T1, Cathepsin S. Description: Inhibition of human cathepsin S using fluorogenic AMC-derived peptide substrate assessed as reduction in residual activity preincubated for 30 mins followed by substrate addition.
Target sequence in this assay (P25774 115-331 limits assumed): as the sequence (P25774 115-331 limits assumed) above
For test [16], the target named is T1, Cathepsin S. The description is as §3. The procedure, abridged:
as §1
Target sequence in this assay (P25774 115-331 limits assumed): as above
The source holds these as a separate data set.

In test [17] the target is T7, Procathepsin L. The experiment in a line: Inhibition of human cathepsin L using fluorogenic AMC-derived peptide substrate assessed as reduction in residual activity preincubated for 30 mins followed by substrate addition.
Target sequence in this assay (P07711 114-333 limits assumed): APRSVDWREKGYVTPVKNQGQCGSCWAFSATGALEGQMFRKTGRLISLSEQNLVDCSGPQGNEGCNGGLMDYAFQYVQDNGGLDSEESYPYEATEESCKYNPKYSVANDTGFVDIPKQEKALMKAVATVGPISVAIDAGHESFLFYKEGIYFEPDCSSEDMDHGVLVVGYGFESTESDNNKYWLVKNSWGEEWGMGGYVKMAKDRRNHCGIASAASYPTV
For test [18], the target named is T3, Cathepsin K (Homo sapiens). The experiment in a line: Inhibition of human cathepsin K […] activity at 3 uM pre-incubated for 30 mins before bradykinin substrate addition by reverse-phase chromatography.
Test [19] concerns the target T8, Trypsin (Homo sapiens). Description: Substrate activity of trypsin (unknown origin) assessed as compound hydrolysis. It is filed as protein assay. The procedure, abridged:
(§4)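 Compound was incubated with each protease and the incubation mixtures were analysed by RP-HPLC for proteolytic degradation of the compound.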

The target of test [20] is T3, Cathepsin K (Homo sapiens). The experiment in a line: Inhibition of human cathepsin K […] activity at 100 nM pre-incubated for 30 mins before bradykinin substrate addition by reverse-phase chromatography.
Test [21] concerns the target T3, Cathepsin K (Homo sapiens). Description: Inhibition of human cathepsin K […] activity assessed as normalized bradykinin equivalents ratio at 5 uM pre-incubated for 15 mins before kallidin substrate addition by competitive enzyme immunoassay (reference value: <0.5%). Details: scale not given: the % may be the effect or the level left.
Test [22] addresses T3, Cathepsin K (Homo sapiens). Description: Inhibition of human cathepsin K […] activity at 100 nM pre-incubated for 30 mins before Abz-Arg-Pro-Pro-Gly-Phe-Ser-Pro-Phe-Arg-(3-NO2-Tyr) substrate addition by reverse-phase chromatography.
For test [23], the target named is Cathepsin B (Homo sapiens) (UniProt P07858). Description: Substrate activity of human cathepsin B assessed as compound hydrolysis. The procedure, abridged: as §4
Test [24] concerns the target T3, Cathepsin K (Homo sapiens). Description: Inhibition of human cathepsin K […] activity at 3 uM pre-incubated for 30 mins before Abz-Arg-Pro-Pro-Gly-Phe-Ser-Pro-Phe-Arg-(3-NO2-Tyr) substrate addition by reverse-phase chromatography.
The target in test [25] is T3, Cathepsin K (Homo sapiens). Description: Inhibition of human cathepsin K […] activity assessed as normalized bradykinin equivalents ratio at 5 uM pre-incubated for 15 mins before bradykinin substrate addition by competitive enzyme immunoassay (reference value: <0.5%). On the set-up: scale not given: the % may be the effect or the level left.
Test [26] concerns the target T1, Cathepsin S. The experiment in a line: Reversible inhibition of human cathepsin S at 20 uM preincubated for 30 mins followed by Biot-(PEG)2-Ahx-LeuValGly-DMK addition measured after 1 hr by chemiluminescence assay.
Target sequence in this assay (P25774 115-331 limits assumed): as the sequence (P25774 115-331 limits assumed) above
The target in test [27] is T1, Cathepsin S. The experiment in a line: Reversible inhibition of human cathepsin S at 20 uM in presence of excess Z-LR-AMC.
Target sequence in this assay (P25774 115-331 limits assumed): as above
In test [28] the target is Cathepsin S (Mus musculus) (UniProt O70370). Description: Inhibition of cathepsin S in C57/Bl6 mouse spleen lysate using Z-Val-Leu-Arg-AMC as substrate at 100 uM preincubated for 30 mins followed by substrate addition. The format is subcellular.
The target of test [29] is T3, Cathepsin K (Homo sapiens). Description: Inhibition of human cathepsin K […] activity assessed as normalized bradykinin equivalents ratio at 1 uM pre-incubated for 15 mins before kallidin substrate addition by competitive enzyme immunoassay (reference value: <0.5%). Details: scale not given: the % may be the effect or the level left.
The target of test [30] is T3, Cathepsin K (Homo sapiens). The experiment in a line: Inhibition of human cathepsin K […] activity assessed as normalized bradykinin equivalents ratio at 1 uM pre-incubated for 15 mins before bradykinin substrate addition by competitive enzyme immunoassay (reference value: <0.5%). On the set-up: scale not given: the % may be the effect or the level left.
Test [31] has as its target Cathepsin B (Mus musculus) (UniProt P10605). Description: Inhibition of cathepsin B in C57/Bl6 mouse spleen lysate using Z-Arg-Arg-AMC as substrate at 100 uM preincubated for 30 mins followed by substrate addition. The format is subcellular.

Chain of Cathepsin B (Mus musculus) (P10605 80-333 limits assumed): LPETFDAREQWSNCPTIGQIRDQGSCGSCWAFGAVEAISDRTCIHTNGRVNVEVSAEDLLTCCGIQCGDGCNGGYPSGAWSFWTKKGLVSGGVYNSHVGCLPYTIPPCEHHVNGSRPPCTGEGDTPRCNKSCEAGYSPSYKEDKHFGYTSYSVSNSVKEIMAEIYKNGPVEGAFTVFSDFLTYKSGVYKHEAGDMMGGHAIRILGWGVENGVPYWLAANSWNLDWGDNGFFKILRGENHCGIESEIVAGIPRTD
Chain of 72 kDa type IV collagenase (Homo sapiens) (P08253 110-660 limits assumed): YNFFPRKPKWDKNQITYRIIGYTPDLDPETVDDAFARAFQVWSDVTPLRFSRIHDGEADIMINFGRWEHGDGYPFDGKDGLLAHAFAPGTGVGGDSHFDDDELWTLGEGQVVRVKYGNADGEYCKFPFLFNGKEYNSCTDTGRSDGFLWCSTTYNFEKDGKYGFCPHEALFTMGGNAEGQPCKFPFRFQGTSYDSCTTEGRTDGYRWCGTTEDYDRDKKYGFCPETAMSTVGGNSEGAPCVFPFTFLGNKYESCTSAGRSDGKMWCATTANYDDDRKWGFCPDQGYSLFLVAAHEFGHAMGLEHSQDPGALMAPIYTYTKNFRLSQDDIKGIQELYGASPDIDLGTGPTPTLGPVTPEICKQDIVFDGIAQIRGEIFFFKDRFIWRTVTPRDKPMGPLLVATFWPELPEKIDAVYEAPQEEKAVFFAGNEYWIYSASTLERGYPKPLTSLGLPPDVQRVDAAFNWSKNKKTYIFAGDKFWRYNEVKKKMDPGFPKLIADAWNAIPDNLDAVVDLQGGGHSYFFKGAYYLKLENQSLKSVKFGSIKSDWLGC

Consider `CSCC[C@H](NC(=O)[C@@H]1CCCN1C(=O)[C@H](Cc1c[nH]cn1)NC(=O)[C@H](Cc1c[nH]c2ccccc12)NC(=O)[C@H](CCCNC(=N)N)NC(=O)CNC(C)=O)C(=O)NNC(=O)N[C@@H](C)C(=O)N1CCC[C@H]1C(=O)N[C@@H](Cc1c[nH]c2ccccc12)C(=O)N[C@@H](CCC(=O)O)C(=O)N[C@H](C)C(=O)N[C@H](CCCNC(=N)N)C(N)=O`, for which the inhibition entry (at Cathepsin S [1]; in [3]; in test [7]; in [8]; at Trypsin (Homo sapiens) [11]; in the test listed under Homo sapiens) was “inactive” throughout. In [13], the inhibition entry is “inactive”. The Ki (in general, a measure of affinity in units of concentration, obtained from inhibition or displacement) stood at 17 nM on Cathepsin S [2] (read-out: Ki); 3 nM on Cathepsin K; 7000 nM on Pro-cathepsin H (read-out: Ki); 5 nM on Procathepsin L [10]; 26 nM on Cathepsin S [12] (read-out: Ki). Also, the inhibition result (in test [4]; in test [5]; at Cathepsin S [6]; in test [9]; in test [14]; on Cathepsin S [15]) was “Active” throughout. In addition, the inhibition result at Cathepsin S [16] and at Procathepsin L [17] was “Active” each time.
`N=C(N)NCCC[C@H](NC(=O)[C@H](Cc1ccccc1)NC(=O)[C@@H]1CCCN1C(=O)[C@H](CO)NC(=O)[C@H](Cc1ccccc1)n1cc(CNC(=O)[C@@H]2CCCN2C(=O)[C@@H]2CCCN2C(=O)[C@H](CCCNC(=N)N)NC(=O)c2ccc(N)cc2)nn1)C(=O)N[C@@H](Cc1ccc(O)c([N+](=O)[O-])c1)C(N)=O` (H-[4Abz]RPP[X1]SPFR[Tyr(3-NO2)]-NH2): the Ki result on Cathepsin S [2] is “Not Active”; at Cathepsin K, 800 nM; on Pro-cathepsin H, “Not Active”; at Procathepsin L [10], 22000 nM; on Cathepsin S [12], “Not Active”. For the same molecule, the inhibition entry (in [18]; in test [20]; in [22]; in test [24]; on Cathepsin S [26]) was “Active” throughout. In addition, the result (on Trypsin (Homo sapiens) [19]; in test [23]) was Active. The inhibition entry (in test [3]; in [7]; in [8]; in [9]; at Trypsin (Homo sapiens) [11]; in the test filed under Homo sapiens) was “inactive” throughout. For the same molecule, the inhibition result (in [14]; on Cathepsin S [27]) was “inactive” in each case. Also, the Activity in [21] and in test [25] was 100% in each case.
Regarding `CC(C)C[C@H](NC(=O)[C@@H]1O[C@H]1C(=O)O)C(=O)NCCCCN=C(N)N`, the inhibition entry in test [28] and in test [31] was “Active” in each case. Moreover, the Activity in test [29] and in test [30] was 100% each time.
